{
  "source": "ChEMBL document CHEMBL2331221",
  "about": "“Potent elastase inhibitors from cyanobacteria: structural basis and mechanisms mediating cytoprotective and anti-inflammatory effects in bronchial epithelial cells” (J Med Chem, 2013)",
  "key": {"Trypsin": {"target": "Trypsin (Homo sapiens, UniProt P07477+P07478+P35030)", "assay": "Inhibition of Trypsin (unknown origin) using H-D-CHA -Ala-Arg-AMC.2AcOH substrate incubated for 15 mins prior to substrate addition measured for 2 hrs", "type": "protein assay", "method_in_brief": "(§1)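 Protease panel screen: enzyme and inhibitor preincubated 15 min in reaction buffer, then substrate added; reaction followed for 2 h and the initial linear part of the progress curve used for activity. Enzyme, substrate, buffer and detection details are given only in a supporting table.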"}, "Kallikrein-12": {"target": "Kallikrein-12 (Homo sapiens, UniProt Q9UKR0)", "sequence (Q9UKR0 whole entry)": "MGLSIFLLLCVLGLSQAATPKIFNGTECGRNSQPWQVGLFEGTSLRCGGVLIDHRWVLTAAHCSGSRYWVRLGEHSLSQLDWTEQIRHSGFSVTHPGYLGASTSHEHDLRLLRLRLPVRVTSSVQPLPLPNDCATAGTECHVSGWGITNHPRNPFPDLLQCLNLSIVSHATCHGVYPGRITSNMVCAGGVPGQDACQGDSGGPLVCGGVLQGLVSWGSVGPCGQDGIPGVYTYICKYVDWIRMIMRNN", "assay": "Inhibition of Kallikrein-12 (unknown origin) using VPR-AMC substrate incubated for 15 mins prior to substrate addition measured for 2 hrs", "method_in_brief": "(§2)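 Protease panel screen: enzyme and test inhibitor preincubated 15 min in the enzyme's reaction buffer, then substrate added. Reaction followed for 2 h, and activity was taken from the initial linear portion of the progress-curve slope. Enzyme, substrate, buffer and detection conditions for each target are given only in the paper's supporting table.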"}, "[1]": {"target": "Collagenase 3 (Homo sapiens) (UniProt P45452)", "assay": "Inhibition of MMP13 (unknown origin) using (5-FAM/QXLTM) FRET peptide substrate assessed as residual activity at 10 uM incubated for 15 mins prior to substrate addition measured for 2 hrs", "method_in_brief": "as §2"}, "[2]": {"target": "Interstitial collagenase (Homo sapiens) (UniProt P03956)", "sequence (P03956 whole entry)": "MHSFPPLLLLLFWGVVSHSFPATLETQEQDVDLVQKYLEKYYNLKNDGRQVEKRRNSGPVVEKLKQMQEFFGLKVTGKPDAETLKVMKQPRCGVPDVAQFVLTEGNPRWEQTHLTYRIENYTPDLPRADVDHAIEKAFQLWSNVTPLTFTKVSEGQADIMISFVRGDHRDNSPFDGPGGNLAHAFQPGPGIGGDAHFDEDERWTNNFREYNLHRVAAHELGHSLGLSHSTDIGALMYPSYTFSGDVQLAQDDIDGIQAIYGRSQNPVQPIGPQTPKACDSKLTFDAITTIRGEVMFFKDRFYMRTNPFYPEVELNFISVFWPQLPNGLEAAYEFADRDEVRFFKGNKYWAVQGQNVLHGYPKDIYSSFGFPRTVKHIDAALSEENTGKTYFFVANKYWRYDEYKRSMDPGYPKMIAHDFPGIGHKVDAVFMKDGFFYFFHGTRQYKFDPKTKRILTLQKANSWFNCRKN", "assay": "Inhibition of MMP1 (unknown origin) using (5-FAM/QXLTM) FRET peptide substrate assessed as residual activity at 10 uM incubated for 15 mins prior to substrate addition measured for 2 hrs", "method_in_brief": "as §2"}, "[3]": {"target": "Coagulation factor VII (Homo sapiens) (UniProt P08709)", "sequence (P08709 61-212 limits assumed)": "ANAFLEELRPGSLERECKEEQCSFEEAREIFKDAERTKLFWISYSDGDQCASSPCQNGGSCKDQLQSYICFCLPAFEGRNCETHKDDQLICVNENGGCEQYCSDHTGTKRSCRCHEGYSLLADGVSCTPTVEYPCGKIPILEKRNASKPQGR", "sequence (P08709 213-466 limits assumed)": "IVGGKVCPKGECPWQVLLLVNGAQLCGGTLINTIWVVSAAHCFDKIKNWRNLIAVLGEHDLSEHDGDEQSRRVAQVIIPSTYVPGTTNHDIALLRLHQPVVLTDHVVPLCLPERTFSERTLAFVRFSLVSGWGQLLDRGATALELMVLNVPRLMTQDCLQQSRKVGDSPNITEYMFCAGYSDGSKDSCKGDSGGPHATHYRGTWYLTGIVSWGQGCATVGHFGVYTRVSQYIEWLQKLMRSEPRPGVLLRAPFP", "assay": "Inhibition of Factor-7a (unknown origin) using Z-VVR-AMC substrate assessed as residual activity at 10 uM incubated for 15 mins prior to substrate addition measured for 2 hrs", "method_in_brief": "as §2"}, "Tryptase gamma": {"target": "Tryptase gamma (Homo sapiens, UniProt Q9NRR2)", "sequence (Q9NRR2 38-321 limits assumed, other chains not shown)": "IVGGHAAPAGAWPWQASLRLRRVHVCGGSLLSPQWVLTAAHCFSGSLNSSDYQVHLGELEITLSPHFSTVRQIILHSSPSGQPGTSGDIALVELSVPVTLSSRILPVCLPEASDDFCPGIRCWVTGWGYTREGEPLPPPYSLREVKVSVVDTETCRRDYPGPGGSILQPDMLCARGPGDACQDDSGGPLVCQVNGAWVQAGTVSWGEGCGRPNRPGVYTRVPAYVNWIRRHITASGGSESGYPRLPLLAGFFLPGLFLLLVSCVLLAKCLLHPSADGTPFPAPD", "assay": "Inhibition of Tryptase gamma1 (unknown origin) using Z-GPR-AMC substrate assessed as residual activity at 10 uM incubated for 15 mins prior to substrate addition measured for 2 hrs", "method_in_brief": "as §1"}, "[4]": {"target": "Granzyme B (Homo sapiens) (UniProt P10144)", "sequence (P10144 whole entry)": "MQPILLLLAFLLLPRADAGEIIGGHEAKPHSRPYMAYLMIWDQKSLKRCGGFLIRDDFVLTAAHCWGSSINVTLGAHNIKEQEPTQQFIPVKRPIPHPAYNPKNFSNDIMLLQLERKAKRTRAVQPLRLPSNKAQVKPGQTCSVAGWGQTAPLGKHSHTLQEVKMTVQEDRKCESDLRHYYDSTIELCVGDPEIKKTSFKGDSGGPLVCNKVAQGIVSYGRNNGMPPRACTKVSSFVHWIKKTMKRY", "assay": "Inhibition of Granzyme B (unknown origin) using Ac-IEPD-AMC substrate assessed as residual activity at 10 uM incubated for 15 mins prior to substrate addition measured for 2 hrs", "method_in_brief": "as §2"}, "[5]": {"target": "72 kDa type IV collagenase (Homo sapiens) (UniProt P08253)", "sequence (P08253 110-660 limits assumed)": "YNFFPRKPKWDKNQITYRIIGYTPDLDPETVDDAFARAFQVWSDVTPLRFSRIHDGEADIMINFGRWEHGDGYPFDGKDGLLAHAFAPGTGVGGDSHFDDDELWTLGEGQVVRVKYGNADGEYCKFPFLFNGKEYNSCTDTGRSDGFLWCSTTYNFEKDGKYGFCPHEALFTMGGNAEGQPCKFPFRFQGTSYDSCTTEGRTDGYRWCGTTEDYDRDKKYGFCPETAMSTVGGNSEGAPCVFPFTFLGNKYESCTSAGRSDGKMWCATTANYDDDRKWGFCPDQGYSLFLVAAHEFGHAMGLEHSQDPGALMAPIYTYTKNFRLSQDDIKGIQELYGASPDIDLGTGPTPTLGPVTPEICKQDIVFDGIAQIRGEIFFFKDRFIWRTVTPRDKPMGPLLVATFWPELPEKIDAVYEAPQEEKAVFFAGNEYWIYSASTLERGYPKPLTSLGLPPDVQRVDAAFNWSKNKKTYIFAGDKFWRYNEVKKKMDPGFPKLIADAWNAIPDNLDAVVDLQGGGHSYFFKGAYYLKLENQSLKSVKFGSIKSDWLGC", "assay": "Inhibition of MMP2 (unknown origin) using (5-FAM/QXLTM) FRET peptide substrate assessed as residual activity at 10 uM incubated for 15 mins prior to substrate addition measured for 2 hrs", "method_in_brief": "as §2"}, "[6]": {"target": "T1, Neutrophil elastase (Homo sapiens) (UniProt P08246)", "T1 sequence (whole entry)": "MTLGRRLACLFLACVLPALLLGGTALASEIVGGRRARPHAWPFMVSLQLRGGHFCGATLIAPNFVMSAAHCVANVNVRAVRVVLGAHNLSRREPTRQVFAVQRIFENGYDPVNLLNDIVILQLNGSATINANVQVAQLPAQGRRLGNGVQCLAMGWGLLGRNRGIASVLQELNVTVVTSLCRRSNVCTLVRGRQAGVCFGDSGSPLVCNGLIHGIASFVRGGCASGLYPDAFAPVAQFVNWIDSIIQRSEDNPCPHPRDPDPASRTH", "settings": "10 uM"}, "[7]": {"target": "Cathepsin D (Homo sapiens) (UniProt P07339)", "assay": "Inhibition of Cathepsin D (unknown origin) using MCA-KPILFFRLK(Dnp)-D-R-NH2 substrate assessed as residual activity at 10 uM incubated for 15 mins prior to substrate addition measured for 2 hrs", "method_in_brief": "as §2"}, "[8]": {"target": "Cathepsin E (Homo sapiens) (UniProt P14091)", "assay": "Inhibition of Cathepsin E (unknown origin) using MCA-KPILFFRLK(Dnp)-D-R-NH2 substrate assessed as residual activity at 10 uM incubated for 15 mins prior to substrate addition measured for 2 hrs", "method_in_brief": "as §2"}, "[9]": {"target": "T1, Neutrophil elastase (Homo sapiens)", "settings": "10 uM", "remark": "listed apart in the source"}, "[10]": {"target": "Stromelysin-3 (Homo sapiens) (UniProt P24347)", "sequence (P24347 whole entry)": "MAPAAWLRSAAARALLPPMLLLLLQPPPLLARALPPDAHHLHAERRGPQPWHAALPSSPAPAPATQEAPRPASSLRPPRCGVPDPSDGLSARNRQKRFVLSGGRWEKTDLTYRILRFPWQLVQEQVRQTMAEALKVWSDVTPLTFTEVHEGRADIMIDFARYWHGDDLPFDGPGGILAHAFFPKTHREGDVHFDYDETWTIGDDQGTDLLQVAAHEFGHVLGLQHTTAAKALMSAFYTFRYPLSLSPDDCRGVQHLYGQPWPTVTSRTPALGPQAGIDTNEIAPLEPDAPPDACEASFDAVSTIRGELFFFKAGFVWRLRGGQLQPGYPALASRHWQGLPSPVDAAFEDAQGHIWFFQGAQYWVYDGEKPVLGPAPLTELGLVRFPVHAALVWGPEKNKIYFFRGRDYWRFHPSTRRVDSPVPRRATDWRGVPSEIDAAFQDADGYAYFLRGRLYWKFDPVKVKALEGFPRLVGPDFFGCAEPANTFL", "assay": "Inhibition of MMP11 (unknown origin) using (5-FAM/QXLTM) FRET peptide substrate assessed as residual activity at 10 uM incubated for 15 mins prior to substrate addition measured for 2 hrs", "method_in_brief": "as §2"}, "Chymase (Homo sapiens)": {"target": "Chymase (Homo sapiens) (UniProt P23946)", "sequence (P23946 whole entry)": "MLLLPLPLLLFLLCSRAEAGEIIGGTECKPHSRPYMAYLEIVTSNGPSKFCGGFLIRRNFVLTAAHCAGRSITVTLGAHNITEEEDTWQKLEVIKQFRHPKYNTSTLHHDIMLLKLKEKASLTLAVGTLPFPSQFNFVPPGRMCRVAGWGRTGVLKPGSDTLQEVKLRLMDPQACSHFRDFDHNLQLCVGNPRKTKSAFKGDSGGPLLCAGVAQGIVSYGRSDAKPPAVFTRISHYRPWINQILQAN", "assay": "Inhibition of Chymase (unknown origin) using Suc-AAPF-AMC substrate assessed as residual activity at 10 uM incubated for 15 mins prior to substrate addition measured for 2 hrs", "method_in_brief": "as §2"}, "[11]": {"assay": "Inhibition of Thrombin alpha (unknown origin) using H-D-CHA -Ala-Arg-AMC.2AcOH substrate incubated for 15 mins prior to substrate addition measured for 2 hrs", "parameters": "species or system Homo sapiens", "method_in_brief": "as §1"}, "[12]": {"target": "Matrilysin (Homo sapiens) (UniProt P09237)", "sequence (P09237 whole entry)": "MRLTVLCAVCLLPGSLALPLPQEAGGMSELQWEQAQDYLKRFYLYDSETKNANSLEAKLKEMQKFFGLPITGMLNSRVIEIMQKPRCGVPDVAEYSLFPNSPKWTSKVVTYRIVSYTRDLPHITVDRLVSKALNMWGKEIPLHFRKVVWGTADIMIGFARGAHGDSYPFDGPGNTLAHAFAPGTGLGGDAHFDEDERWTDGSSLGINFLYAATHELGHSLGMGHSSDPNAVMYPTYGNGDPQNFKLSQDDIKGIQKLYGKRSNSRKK", "assay": "Inhibition of MMP7 (unknown origin) using (5-FAM/QXLTM) FRET peptide substrate assessed as residual activity at 10 uM incubated for 15 mins prior to substrate addition measured for 2 hrs", "method_in_brief": "as §1"}, "[13]": {"target": "T1, Neutrophil elastase (Homo sapiens)", "settings": "10 uM", "remark": "listed apart in the source"}, "Kallikrein-5": {"target": "Kallikrein-5 (Homo sapiens, UniProt Q9Y337)", "sequence (Q9Y337 whole entry)": "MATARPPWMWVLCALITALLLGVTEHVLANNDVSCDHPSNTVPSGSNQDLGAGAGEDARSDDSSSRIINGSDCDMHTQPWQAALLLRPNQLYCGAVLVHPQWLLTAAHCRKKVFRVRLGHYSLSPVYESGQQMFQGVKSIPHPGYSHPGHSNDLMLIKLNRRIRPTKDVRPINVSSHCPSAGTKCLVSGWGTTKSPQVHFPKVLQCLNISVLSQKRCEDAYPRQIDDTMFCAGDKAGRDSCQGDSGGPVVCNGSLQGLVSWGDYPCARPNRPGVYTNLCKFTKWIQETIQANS", "assay": "Inhibition of Kallikrein-5 (unknown origin) using Z-VVR-AMC substrate incubated for 15 mins prior to substrate addition measured for 2 hrs", "method_in_brief": "as §2"}, "[14]": {"target": "Vitamin K-dependent protein C (Homo sapiens) (UniProt P04070)", "sequence (P04070 43-197 limits assumed)": "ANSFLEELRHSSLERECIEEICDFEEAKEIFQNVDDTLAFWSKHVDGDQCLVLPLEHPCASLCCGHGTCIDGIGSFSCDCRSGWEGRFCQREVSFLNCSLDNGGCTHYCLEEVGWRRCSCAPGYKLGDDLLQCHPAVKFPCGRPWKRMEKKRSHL", "sequence (P04070 212-461 limits assumed)": "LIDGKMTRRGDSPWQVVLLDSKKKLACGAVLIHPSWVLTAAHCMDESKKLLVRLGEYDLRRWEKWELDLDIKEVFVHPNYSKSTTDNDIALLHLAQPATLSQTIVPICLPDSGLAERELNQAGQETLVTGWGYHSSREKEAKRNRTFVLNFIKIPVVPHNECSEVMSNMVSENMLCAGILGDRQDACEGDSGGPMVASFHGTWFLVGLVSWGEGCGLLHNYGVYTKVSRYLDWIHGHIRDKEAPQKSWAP", "assay": "Inhibition of Activated Protein C (unknown origin) using Boc-DVLR-ANSNH-C4H9 substrate assessed as residual activity at 10 uM incubated for 15 mins prior to substrate addition measured for 2 hrs", "method_in_brief": "as §2"}, "[15]": {"target": "Macrophage metalloelastase (Homo sapiens) (UniProt P39900)", "sequence (P39900 106-470 limits assumed)": "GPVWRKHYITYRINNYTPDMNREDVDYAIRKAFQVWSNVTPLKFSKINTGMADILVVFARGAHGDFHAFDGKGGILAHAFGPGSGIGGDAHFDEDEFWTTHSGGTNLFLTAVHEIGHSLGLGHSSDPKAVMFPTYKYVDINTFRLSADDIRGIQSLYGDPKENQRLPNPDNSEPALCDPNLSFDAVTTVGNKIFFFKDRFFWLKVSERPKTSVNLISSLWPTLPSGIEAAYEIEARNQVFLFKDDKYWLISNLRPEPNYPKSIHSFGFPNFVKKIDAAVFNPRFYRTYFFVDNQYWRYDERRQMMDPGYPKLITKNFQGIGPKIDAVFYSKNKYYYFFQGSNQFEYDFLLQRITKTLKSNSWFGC", "assay": "Inhibition of MMP12 (unknown origin) using (5-FAM/QXLTM) FRET peptide substrate assessed as residual activity at 10 uM incubated for 15 mins prior to substrate addition measured for 2 hrs", "method_in_brief": "as §2"}, "[16]": {"target": "Tryptase beta-2 (Homo sapiens) (UniProt P20231)", "assay": "Inhibition of Tryptase beta2 (unknown origin) using Z-GPR-AMC substrate assessed as residual activity at 10 uM incubated for 15 mins prior to substrate addition measured for 2 hrs"}, "Cathepsin G": {"target": "Cathepsin G (Homo sapiens, UniProt P08311)", "sequence (P08311 whole entry)": "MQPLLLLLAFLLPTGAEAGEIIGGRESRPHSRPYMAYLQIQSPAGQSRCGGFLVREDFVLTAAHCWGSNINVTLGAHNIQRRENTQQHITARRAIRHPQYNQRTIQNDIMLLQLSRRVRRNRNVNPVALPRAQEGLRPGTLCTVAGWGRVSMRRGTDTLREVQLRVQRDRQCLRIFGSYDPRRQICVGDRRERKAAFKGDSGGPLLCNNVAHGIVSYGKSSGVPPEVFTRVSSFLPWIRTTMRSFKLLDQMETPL", "assay": "Inhibition of Cathepsin G (unknown origin) using Suc-AAPF-AMC substrate incubated for 15 mins prior to substrate addition measured for 2 hrs", "method_in_brief": "as §2"}, "[17]": {"target": "Pro-cathepsin H (Homo sapiens) (UniProt P09668)", "assay": "Inhibition of Cathepsin H (unknown origin) using R-AMC substrate assessed as residual activity at 10 uM incubated for 15 mins prior to substrate addition measured for 2 hrs", "method_in_brief": "as §2"}, "[18]": {"target": "Kallikrein-8 (Homo sapiens) (UniProt O60259)", "sequence (O60259 whole entry)": "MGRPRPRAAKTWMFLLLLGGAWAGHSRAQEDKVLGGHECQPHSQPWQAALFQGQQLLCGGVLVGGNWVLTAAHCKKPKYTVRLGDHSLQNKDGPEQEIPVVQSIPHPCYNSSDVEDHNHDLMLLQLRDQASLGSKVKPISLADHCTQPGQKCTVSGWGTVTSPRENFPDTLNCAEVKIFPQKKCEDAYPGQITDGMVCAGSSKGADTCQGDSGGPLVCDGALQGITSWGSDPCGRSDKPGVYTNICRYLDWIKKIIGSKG", "assay": "Inhibition of Kallikrein-8 (unknown origin) using VPR-AMC substrate assessed as residual activity at 10 uM incubated for 15 mins prior to substrate addition measured for 2 hrs", "method_in_brief": "as §2"}, "[19]": {"target": "Urokinase-type plasminogen activator (Homo sapiens) (UniProt P00749)", "assay": "Inhibition of Urokinase (unknown origin) using Bz-b-Ala-Gly-Arg-AMC.AcOH substrate assessed as residual activity at 10 uM incubated for 15 mins prior to substrate addition measured for 2 hrs", "method_in_brief": "as §1"}},
  "note": "Activity calls are given as the source filed them. No cut-off for these calls is given here.",
  "data": [
    {"smiles": "C/C=C1\\NC(=O)[C@@H](NC(=O)[C@@H](NC(=O)[C@@H](COS(=O)(=O)[O-])OC)C(C)C)[C@@H](C)OC(=O)[C@H]([C@H](C)CC)NC(=O)[C@H](Cc2ccccc2)N(C)C(=O)[C@H](Cc2ccccc2)N2C(=O)[C@H](CC[C@H]2O)NC1=O.[Na+]", "note": "[Symplostatin 5]", "values": [
      {"measurement": "pIC50", "setting": "Trypsin", "result": "> 5"},
      {"measurement": "IC50", "setting": "Kallikrein-12", "result": "< 10", "unit": "µM"},
      {"measurement": "Activity", "setting": "[1]", "result": 100, "unit": "%"},
      {"measurement": "Activity", "setting": "[2]", "result": 100, "unit": "%"},
      {"measurement": "Activity", "setting": "[3]", "result": 100, "unit": "%"},
      {"measurement": "Activity", "setting": "Tryptase gamma", "result": 100, "unit": "%"},
      {"measurement": "Activity", "setting": "[4]", "result": 100, "unit": "%"},
      {"measurement": "Activity", "setting": "[5]", "result": 100, "unit": "%"},
      {"measurement": "inhibition", "setting": "[6]", "result": "Active"},
      {"measurement": "Activity", "setting": "[7]", "result": 100, "unit": "%"},
      {"measurement": "Activity", "setting": "[8]", "result": 100, "unit": "%"},
      {"measurement": "inhibition", "setting": "[9]", "result": "Active"},
      {"measurement": "Activity", "setting": "[10]", "result": 100, "unit": "%"},
      {"measurement": "Activity", "setting": "Chymase (Homo sapiens)", "result": 100, "unit": "%"},
      {"measurement": "pIC50", "setting": "[11]", "result": "> 5"},
      {"measurement": "Activity", "setting": "[12]", "result": 100, "unit": "%"},
      {"measurement": "inhibition", "setting": "[13]", "result": "Active"},
      {"measurement": "IC50", "setting": "Kallikrein-5", "result": "< 10", "unit": "µM"},
      {"measurement": "Activity", "setting": "[14]", "result": 100, "unit": "%"},
      {"measurement": "Activity", "setting": "[15]", "result": 100, "unit": "%"},
      {"measurement": "Activity", "setting": "[16]", "result": 100, "unit": "%"},
      {"measurement": "IC50", "setting": "Cathepsin G", "result": "< 10", "unit": "µM"},
      {"measurement": "Activity", "setting": "[17]", "result": 100, "unit": "%"},
      {"measurement": "Activity", "setting": "[18]", "result": 50, "unit": "%"},
      {"measurement": "Activity", "setting": "[19]", "result": 100, "unit": "%"}
    ]}
  ]
}
